Assay results taken from PMC9043816 (RSC Advances, 2021).
Several values for one entry are separate records, joined by “and”; a condition that tells them apart may be missing. Equal entries are not always repeated. Where two headings read alike, the source gives them in different places.

What was measured:
[1] = tested on: human cervical carcinoma cell line (HeLa); assay: MTS cytotoxicity assay, HeLa; format: cell-based
Procedure, shortened: (§1)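 Cells grown in DMEM or RPMI 1640 with 10% FBS and penicillin/streptomycin (37 °C, 5% CO2), seeded at 4000–6000 cells per mL, then after 24 h treated for 48 h with several concentrations (DMSO stock 100 mM). Medium replaced, MTS added for 3 h at 37 °C, A492 read. Inhibition % relative to untreated and blank; IC50 by curve fitting; at least three wells per concentration.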

[2] = tested on: human tongue carcinoma cell line (SCC-15); assay: MTS cytotoxicity assay, SCC-15; format: cell-based
Procedure, shortened: as §1

[3] = tested on: human breast carcinoma cell line (MCF-7); assay: MTS cytotoxicity assay, MCF-7; format: cell-based
Procedure, shortened: as §1

[4] = tested on: human hepatoma carcinoma cell lines (HepG2); assay: MTS cytotoxicity assay, HepG2; format: cell-based
Procedure, shortened: as §1

[5] = tested on: normal cells, such as HFL, PrEC, HMEC and HUVEC; details: unless its concentration exceeded 5–10 μM; cited from earlier work
BT20 cells = details: 200 mg kg^−1, i.p.; cited from earlier work
[6] = tested on: 94 different cancer cell lines; details: read-out: IC50 values against 94 different cancer cell lines; in vitro; cited from earlier work
[7] = tested on: Bel-7402, MCF-7 and MIA-PaCa cells; details: 250 mg kg^−1, i.p.; cited from earlier work
Bcl-2 = assay: Western blotting, Bcl-2 expression in HeLa cells; format: cell-based, human; details: 25 nM, 50 nM and 100 nM, 48 h
Procedure, shortened: (§2)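 HeLa cells seeded at 1 × 10^5 cells per mL overnight, then given test compound (25, 50, 100 nM final) for 48 h. Lysed on ice 20 min; protein quantified by BCA. Equal protein run on SDS-PAGE and transferred to PVDF, then blocked in 5% nonfat milk. Primary antibodies (p53, Bcl-2, Bax, GAPDH loading) overnight at 4 °C; peroxidase secondary 2 h; chemiluminescent detection.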

[8] = tested on: human umbilical vein endothelial cells (HUVEC); assay: MTS cytotoxicity assay, HUVEC normal cells; format: cell-based; details: read-out: IC50 HUVEC, 48 h treatment
Procedure, shortened: as §1

HeLa cells [9] = assay: 7-AAD/annexin V flow cytometry apoptosis assay; format: cell-based, human; details: 100 nM
Procedure, shortened: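 HeLa cells seeded at 1 × 10^5 cells per mL, grown overnight, then exposed to test compound (25, 50 or 100 nM final) for 24, 36 or 48 h. Cells were washed in cold PBS, trypsinized, and stained with annexin V-FITC plus 7-AAD for 15 min at room temperature in the dark. Analysed by flow cytometry; apoptotic % = early (annexin V+) plus late (annexin V+/7-AAD+).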

HeLa cells [10] = assay: Wound healing assay; format: cell-based, human; details: serum starved
Procedure, shortened: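 HeLa cells seeded at 2.5 × 10^5 cells per mL and grown to about 90% confluence; monolayer scratched with p10 tips, washed twice in PBS. Serum-free medium with test compound (25, 50, 100 nM final) or DMSO for 48 h. Gaps photographed at 0, 24, 48 h (10× magnification); healing rate from change in wound area; three independent experiments.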

p53 = assay: Western blotting, p53 expression in HeLa cells; format: cell-based, human; details: 25 nM, 50 nM and 100 nM, 48 h
Procedure, shortened: as §2

Bax = assay: Western blotting, Bax expression in HeLa cells; format: cell-based, human; details: 25 nM, 50 nM and 100 nM, 48 h
Procedure, shortened: as §2

[11] = Homo sapiens, HeLa, 48 h, read-out: IC50 HeLa, MTS, 48 h treatment
[12] = Homo sapiens, SCC-15, 48 h, read-out: IC50 SCC-15, MTS, 48 h treatment
[13] = Homo sapiens, MCF7, 48 h, read-out: IC50 MCF-7, MTS, 48 h treatment
[14] = Homo sapiens, HepG2, 48 h, read-out: IC50 HepG2, MTS, 48 h treatment

COc1ccc(CSc2ccc3ccccc3c2)cc1N [12e, 2-Methoxy-5-((naphthalen-2-ylthio)methyl)aniline]
IC50 [1, 11]: 4060 ± 316 nM | IC50 [2, 12]: 2210 ± 314 nM | IC50 [3, 13]: 17500 ± 2320 nM | IC50 [4, 14]: 42600 ± 3810 nM

COc1ccc(CS(=O)(=O)c2ccc3ccccc3c2)cc1N [12b, 2-Methoxy-5-((naphthalen-2-ylsulfonyl)methyl)aniline]
IC50 [1, 11]: 30 ± 5 nM | IC50 [2, 12]: 28 ± 6 nM | IC50 [3, 13]: 110 ± 14 nM | IC50 [4, 14]: 43 ± 7 nM

COc1ccc(C[S+]([O-])c2ccc3ccccc3c2)cc1NCC(=O)O (stereo not shown) [15a, (2-Methoxy-5-((naphthalen-2-ylsulfinyl)methyl)phenyl)glycine]
IC50 [1, 11]: 230 ± 4 nM | IC50 [2, 12]: 722 ± 29 nM | IC50 [3, 13]: 2030 ± 73 nM | IC50 [4, 14]: 5080 ± 318 nM

COc1ccc(C[S+]([O-])c2ccc3cc(Br)ccc3c2)cc1N (stereo not shown) [12c, 5-(((6-Bromonaphthalen-2-yl)sulfinyl)methyl)-2-methoxyaniline]
IC50 [1, 11]: 92 ± 9 nM | IC50 [2, 12]: 264 ± 27 nM | IC50 [3, 13]: 858 ± 88 nM | IC50 [4, 14]: 1310 ± 91 nM

COc1ccc(C[S+]([O-])c2ccc3ccccc3c2)cc1N (stereo not shown) [12a, 2-Methoxy-5-((naphthalen-2-ylsulfinyl)methyl)aniline]
IC50 [1, 11]: 173 ± 31 nM | IC50 [2, 12]: 148 ± 27 nM | IC50 [3, 13]: 681 ± 48 nM | IC50 [4, 14]: 434 ± 38 nM

COc1cc(OC)c(/C=C/S(=O)(=O)Cc2ccc(OC)c(NCC(=O)O)c2)c(OC)c1 [Rigosertib, reference compound]
IC50 [1, 11]: 65 ± 5 nM | IC50 [2, 12]: 35 ± 3 nM | anti-proliferative effect on normal cells [5]: little or no anti-proliferative effect | IC50 [3, 13]: 22 ± 3 nM | tumor growth in mouse xenograft model (BT20 cells): remarkably inhibit tumor growth | IC50 [4, 14]: 108 ± 17 nM | IC50 [6]: 50 to 250 nM | tumor growth in mouse xenograft models [7]: significantly suppress tumor growth

COc1ccc(CS(=O)(=O)c2ccc3cc(Br)ccc3c2)cc1N [12d, 5-(((6-Bromonaphthalen-2-yl)sulfonyl)methyl)-2-methoxyaniline]
IC50 [1, 11]: 64 ± 5 nM | IC50 [2, 12]: 78 ± 2 nM | IC50 [3, 13]: 95 ± 8 nM | IC50 [4, 14]: 402 ± 35 nM

COc1ccc(CS(=O)(=O)c2ccc3ccccc3c2)cc1NCC(=O)O [15b, (2-Methoxy-5-((naphthalen-2-ylsulfonyl)methyl)phenyl)glycine]
expression of antiapoptotic protein Bcl-2 (Bcl-2): down-regulation | IC50 ([1]; read-out: IC50 HeLa, MTS, 48 h treatment): 64 ± 5 nM | IC50 [8]: 1060 ± 48 nM | apoptotic values (early and late apoptotic states) (HeLa cells [9]; 24 h): 9.2% | apoptotic values (early and late apoptotic states) (HeLa cells [9]; 36 h): 30.2% | apoptotic values (early and late apoptotic states) (HeLa cells [9]; 48 h): 53.2% | IC50 ([2]; read-out: IC50 SCC-15, MTS, 48 h treatment): 15 ± 2 nM | IC50 ([3]; read-out: IC50 MCF-7, MTS, 48 h treatment): 29 ± 1 nM | Wound healing rate (HeLa cells [10]; 25 nM, 24 h, control 46.4): 20.0% and 20.0 ± 3.5 % | Wound healing rate (HeLa cells [10]; 25 nM, 48 h, control 70.8): 32.0% and 32.0 ± 6.1 % | Wound healing rate (HeLa cells [10]; 50 nM, 24 h, control 46.4): 13.2 ± 2.2 % | Wound healing rate (HeLa cells [10]; 50 nM, 48 h, control 70.8): 15.5 ± 3.4 % | Wound healing rate (HeLa cells [10]; 100 nM, 24 h, control 46.4): 3.9% and 3.9 ± 3.0 % | Wound healing rate (HeLa cells [10]; 100 nM, 48 h, control 70.8): 4.4% and 4.4 ± 2.7 % | levels of the proapoptotic protein p53 (p53): increased significantly | IC50 ([4]; read-out: IC50 HepG2, MTS, 48 h treatment): 390 ± 13 nM | expression of proapoptotic protein Bax (Bax): up-regulation
